Data set [1] can be described thus: Clearance in NSG mouse at 20 mg/kg, ip administered as single dose by HPLC-MS/MS analysis. It is filed as ADME, organism-based. Particulars: in vivo. In outline:
(§1)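 NSG mice given a single 20 mg/kg IP dose in Cremophor EL/EtOH (1:1, 4% final volume)/sterile saline. Tail-vein blood at 0.5, 1, 2, 4, 8 and 24 h, n = 2. Drug quantified in serum/plasma. Half-life and clearance calculated assuming 100% bioavailability.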

For data set [2], the target named is Histone deacetylase 11 (Homo sapiens) (UniProt Q96DB2). Put plainly: Inhibition of recombinant human HDAC11 expressed in SF9 baculoviral system at 10 uM using FAM-labeled acetylated peptide as substrate by EMSA relative to control. In short, it runs like this:
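Full-length recombinant human HDACs from an Sf9 baculovirus system. Single-point screen at 10 μM by microfluidic mobility-shift assay with FAM-labeled acetylated peptide substrate. Buffer: 100 mM HEPES pH 7.5, 25 mM KCl, 0.1% BSA, 0.01% Triton X-100, 1% DMSO. % inhibition from product/(substrate + product) against no-inhibitor and no-enzyme controls.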
On the technique in general: In EMSA bound probe runs differently from free probe, usually more slowly.

Data set [3] in a line: Stability of the compound in DMSO at 10 mM after 25 hrs in presence of reduced L-glutathione by HPLC analysis. It is filed as physicochemical. Particulars: 10000 µM. In short, it runs like this:
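A 10 mM DMSO stock was mixed with 100-fold excess reduced glutathione in HEPES buffer, pH 7.4. Samples were analysed by reversed-phase HPLC at regular intervals, with UV at 254 nm. Decay of the parent compound was followed as loss of its peak area.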

Data set [4] has as its target Signal transducer and activator of transcription 3 (Homo sapiens) (UniProt P40763). Put plainly: Inhibition of STAT3 phosphorylation at Y705 residue in human BTSC 147EF cells at 2 uM after 3 to 24 hrs by Western blot method. It is filed as cell-based. In short, it runs like this:
(§2)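 BTSCs dissociated to single cells and treated with drug or DMSO. Lysed in RIPA buffer with protease inhibitors. 20 μg lysate run on SDS-PAGE and transferred to nitrocellulose. Blocked in 5% milk, primary antibody overnight at 4 °C, then HRP secondary for 1 h.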
Background: In western blotting, separated proteins are transferred to a membrane and probed.

The nature of data set [5]: Drug uptake in NSG mouse serum at 20 mg/kg, ip administered as single dose and measured at 0.5 hrs by HPLC-MS/MS analysis. Particulars: read-out: Drug uptake. It is filed as ADME, organism-based. In outline:
as §1

Data set [6] in a line: Drug uptake in NSG mouse serum at 20 mg/kg, ip administered as single dose and measured at 8 hrs by HPLC-MS/MS analysis. It is filed as ADME, organism-based. Particulars: read-out: Drug uptake. In short, it runs like this:
as §1

The target in data set [7] is T1, Histone deacetylase 11 (Homo sapiens, UniProt Q96DB2).
T1 sequence (Q96DB2 whole entry): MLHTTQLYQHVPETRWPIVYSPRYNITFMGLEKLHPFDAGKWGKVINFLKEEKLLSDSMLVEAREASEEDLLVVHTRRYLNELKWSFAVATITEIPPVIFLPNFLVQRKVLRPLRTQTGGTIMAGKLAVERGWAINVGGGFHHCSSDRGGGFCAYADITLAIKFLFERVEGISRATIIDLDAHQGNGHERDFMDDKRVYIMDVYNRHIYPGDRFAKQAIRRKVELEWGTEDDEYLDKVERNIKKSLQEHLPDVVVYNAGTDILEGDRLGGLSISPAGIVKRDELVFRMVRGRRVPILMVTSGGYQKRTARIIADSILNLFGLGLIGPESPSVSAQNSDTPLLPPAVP
Put plainly: Inhibition of recombinant human HDAC11 expressed in SF9 baculoviral system using FAM-labeled acetylated peptide as substrate by EMSA. In short, it runs like this:
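Full-length human HDAC11 (Sf9-expressed), 10 nM final, in 100 mM HEPES pH 7.5, 25 mM KCl, 0.1% BSA, 0.01% Triton X-100, 1% DMSO. FAM-acetylated peptide substrate at 100 μM, mobility-shift read-out. Product/(substrate + product) converted to % inhibition. IC50 from a four-parameter fit; dose-response spans 12 threefold dilutions from 30.0 μM.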

A short description of data set [8]: Drug uptake in NSG mouse serum at 10 mg/kg, ip administered daily for 5 days by HPLC-MS/MS analysis. It is filed as ADME, organism-based. Particulars: read-out: Drug uptake. In outline:
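NSG mice dosed IP once daily for 5 days at 10 or 40 mg/kg, n = 6. Blood collected 5 h after the final injection for serum drug concentration, reported ± SD.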

A short description of data set [9]: Tmax in NSG mouse at 20 mg/kg, ip administered as single dose by HPLC-MS/MS analysis. It is filed as ADME, organism-based. Particulars: in vivo. In short, it runs like this:
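NSG mice received a single 20 mg/kg IP injection in Cremophor EL/EtOH (1:1, 4% final volume)/sterile saline. Tail-vein blood was taken at 0.5, 1, 2, 4, 8 and 24 h, and compound was quantified in plasma (n = 2).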

A short description of data set [10]: Cytotoxicity against human […] cells assessed as reduction in tumor spheroid intensity after 72 hrs by Alamar Blue assay. It is filed as cell-based. In outline:
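3D spheroids of patient-derived PDAC cells (tomato red) alone or with CAF19 cells, plus CAF cultures. Imaging read-outs: area is the μ2 of objects above a tomato red intensity threshold; intensity is summed red or green pixel fluorescence after background removal. n = 3–5.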

Data set [11] has as its system Panc1005. Put plainly: Cytotoxicity against human Panc 10.05 monolayer cells assessed as reduction in tumor spheroid intensity after 72 hrs by Alamar Blue assay. It is filed as functional, cell-based. The conditions noted are these: Panc1005, 72 h. In outline: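 Monolayer proliferation of STR-authenticated, mycoplasma-checked patient-derived PDAC lines and mouse KPC cells. Plated at 2000 cells/well, treated 72 h, read by alamarBlue. At least triplicate, n = 3–5.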
For orientation: Alamar Blue is a resazurin reagent that responds to reducing activity.

In data set [12] the target is Protein deacetylase HDAC6 (Homo sapiens) (UniProt Q9UBN7). Put plainly: Inhibition of recombinant human HDAC6 expressed in SF9 baculoviral system at 10 uM using FAM-labeled acetylated peptide as substrate by EMSA relative to control. In short, it runs like this:
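Single-point screen at 10 μM compound, using full-length recombinant human enzyme expressed in Sf9 cells. Buffer was HEPES pH 7.5 with KCl, BSA and Triton X-100, and 1% DMSO. Final enzyme was 0.5 nM for HDAC3, 60 nM for HDAC6 and 5.0 nM for HDAC8, with 1 μM FAM-acetylated peptide. Percent inhibition was derived from the product sum ratio relative to DMSO-only (0%) and no-enzyme (100%) controls.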

Data set [13] has as its system MV4-11. The data set can be described thus: Cytotoxicity against human MV4-11 cells at 50 uM after 72 hrs by CellTiter-Blue assay. It is filed as functional, cell-based. In short, it runs like this:
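Cells in 10% FBS medium, 10 000 cells/well, treated 24 h after plating. Twofold dilution series from a 50.0 μM top dose to 0.097656 μM, in triplicate, 0.5% DMSO vehicle. 72 h at 37 °C, 5% CO2. CellTiter-Blue for 1–4 h, fluorescence 560/590 nm. IC50 by nonlinear regression.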

For data set [14], the species on record is Homo sapiens. The data set can be described thus: Cytotoxicity against human D458 cells at 39 nM after 72 hrs by Presto Blue assay. It is filed as functional, cell-based. In short, it runs like this: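 D425 and D458 medulloblastoma cells in DMEM high glucose with 20% FBS, seeded at 1000 cells/well in medium with 1% FBS. Twofold dilutions from 20 μM down to 39 nM. Exposed 3 days at 37 °C. Presto Blue added about 4 h before fluorescence read (540–570 nm). IC50 from % viability versus log concentration.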

For data set [15], the target named is Signal transducer and activator of transcription 3 (Homo sapiens) (UniProt P40763). The data set can be described thus: Inhibition of STAT3 phosphorylation at S727 residue in human BTSC 143EF cells at 1 to 10 uM after 24 hrs by Western blot method. It is filed as cell-based. In outline:
as §2

The target is the same in data set [16]. Put plainly: Inhibition of STAT3 phosphorylation at S727 residue in human BTSC 147EF cells at 2 uM after 3 to 24 hrs by Western blot method. It is filed as cell-based. In short, it runs like this: as §2

Here are results for one molecule from ChEMBL document CHEMBL4400543, “Identification and Characterization of AES-135, a Hydroxamic Acid-Based HDAC Inhibitor That Prolongs Survival in an Orthotopic Mouse Model of Pancreatic Cancer” (J Med Chem, 2019).

pIC50: −log10 of the molar value. Active and inactive are the calls of the source.

Signal transducer and activator of transcription 3 (Homo sapiens), sequence (P40763 whole entry): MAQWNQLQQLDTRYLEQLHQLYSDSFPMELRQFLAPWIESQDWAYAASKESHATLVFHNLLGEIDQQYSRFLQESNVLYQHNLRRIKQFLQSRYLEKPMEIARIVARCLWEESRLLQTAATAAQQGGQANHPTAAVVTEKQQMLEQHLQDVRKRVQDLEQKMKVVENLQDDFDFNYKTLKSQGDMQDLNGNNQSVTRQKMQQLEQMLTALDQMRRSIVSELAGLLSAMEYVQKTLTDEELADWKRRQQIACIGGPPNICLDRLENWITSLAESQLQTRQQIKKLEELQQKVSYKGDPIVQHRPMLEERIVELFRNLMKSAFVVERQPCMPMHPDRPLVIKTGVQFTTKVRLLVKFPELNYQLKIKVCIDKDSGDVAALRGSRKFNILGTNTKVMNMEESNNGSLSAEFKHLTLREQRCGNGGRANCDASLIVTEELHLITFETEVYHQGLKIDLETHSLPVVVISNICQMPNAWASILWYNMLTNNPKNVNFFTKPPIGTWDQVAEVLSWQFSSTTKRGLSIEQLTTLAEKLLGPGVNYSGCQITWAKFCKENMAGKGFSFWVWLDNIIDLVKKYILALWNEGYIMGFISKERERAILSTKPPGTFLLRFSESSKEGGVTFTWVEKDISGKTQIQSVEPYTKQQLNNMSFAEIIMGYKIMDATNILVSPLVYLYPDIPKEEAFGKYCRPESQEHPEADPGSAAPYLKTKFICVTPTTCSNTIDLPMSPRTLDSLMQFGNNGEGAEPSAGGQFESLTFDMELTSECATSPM
Protein deacetylase HDAC6 (Homo sapiens), sequence (Q9UBN7 whole entry): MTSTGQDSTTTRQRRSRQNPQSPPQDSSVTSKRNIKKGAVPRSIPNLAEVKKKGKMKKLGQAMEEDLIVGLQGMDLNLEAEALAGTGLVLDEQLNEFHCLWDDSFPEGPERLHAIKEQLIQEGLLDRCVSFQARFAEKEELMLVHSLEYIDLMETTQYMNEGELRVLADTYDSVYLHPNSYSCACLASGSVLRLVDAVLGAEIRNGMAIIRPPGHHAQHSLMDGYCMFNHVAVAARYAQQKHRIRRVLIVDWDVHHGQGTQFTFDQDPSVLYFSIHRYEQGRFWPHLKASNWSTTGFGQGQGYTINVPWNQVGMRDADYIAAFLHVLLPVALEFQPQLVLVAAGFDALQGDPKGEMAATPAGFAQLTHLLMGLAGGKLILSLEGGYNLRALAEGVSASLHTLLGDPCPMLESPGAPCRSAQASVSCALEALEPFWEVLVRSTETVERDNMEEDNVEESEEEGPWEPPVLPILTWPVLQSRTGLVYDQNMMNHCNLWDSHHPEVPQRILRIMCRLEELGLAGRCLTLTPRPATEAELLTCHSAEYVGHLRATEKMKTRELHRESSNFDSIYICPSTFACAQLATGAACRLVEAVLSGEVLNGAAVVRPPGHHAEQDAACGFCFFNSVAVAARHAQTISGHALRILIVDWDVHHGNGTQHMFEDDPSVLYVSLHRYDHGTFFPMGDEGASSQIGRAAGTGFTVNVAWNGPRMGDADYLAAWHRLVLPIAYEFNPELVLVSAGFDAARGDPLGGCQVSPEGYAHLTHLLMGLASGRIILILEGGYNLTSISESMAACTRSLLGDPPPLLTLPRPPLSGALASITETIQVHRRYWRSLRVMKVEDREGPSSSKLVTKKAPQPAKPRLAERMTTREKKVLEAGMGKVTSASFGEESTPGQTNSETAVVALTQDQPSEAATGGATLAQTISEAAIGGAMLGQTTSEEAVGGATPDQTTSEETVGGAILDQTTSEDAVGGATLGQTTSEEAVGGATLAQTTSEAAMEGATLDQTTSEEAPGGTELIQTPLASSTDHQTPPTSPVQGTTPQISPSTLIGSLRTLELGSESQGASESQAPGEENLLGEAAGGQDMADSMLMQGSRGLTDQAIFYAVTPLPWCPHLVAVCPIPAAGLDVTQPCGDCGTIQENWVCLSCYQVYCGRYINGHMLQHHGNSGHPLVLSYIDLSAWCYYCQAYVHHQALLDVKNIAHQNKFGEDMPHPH

With `CC(C)(C)c1ccc(CN(C(=O)CN(Cc2c(F)c(F)c(F)c(F)c2F)S(=O)(=O)c2ccc(F)cc2)c2ccc(C(=O)NO)cc2)cc1`, the CL/F (commonly clearance divided by bioavailability, as obtained after extravascular dosing) in [1] is 0.0667 mL/min. In addition, the inhibition – broadly, how much of the control response was suppressed – in data set [2] amounted to 97%; in data set [12], 98%. Further, in data set [3], the Stability entry is recorded as “Stable”. In addition, the inhibition result in data set [4], in [15] and in data set [16] was “inactive” in each case. Also, the concentration at 0.5 h in data set [5] worked out at 7450 ng/mL. Also, the concentration at 8 h in data set [6] stood at 6390 ng/mL. For the same molecule, the values for the pIC50 in data set [7], in [10] and in data set [11] were 6.20, 5.35 to 5.47 and 5.41, respectively. Further, the concentration at 120 h in data set [8] was determined as 470 nM. In data set [9], the Tmax – broadly, the time at which the peak concentration occurs – amounted to 30 min. Further, the outcome in [13] and in data set [14] was Active.
